Measured values: paper PMC6044926 (ACS Omega, 2017)
Positions count from the first letter of the chain named. Names and notes keep the numbering of the source. Values joined by “and” are separate entries in the source; they are usually repeats but may differ in a detail not shown here. Equal entries are not always repeated. “Also recorded” adds a separate entry of the source. Each block holds one molecule with its values, some of them ahead of it.

Columns and labels:
TPMT*8 (R215H) [1] = biological target: T1, TPMT*8 (R215H) (Homo sapiens, UniProt P51580, R215H); assay: Thermal denaturation by CD at 222 nm in the presence of ligand, TPMT*8; type: binding
T1 sequence (P51580 1-245 R215H): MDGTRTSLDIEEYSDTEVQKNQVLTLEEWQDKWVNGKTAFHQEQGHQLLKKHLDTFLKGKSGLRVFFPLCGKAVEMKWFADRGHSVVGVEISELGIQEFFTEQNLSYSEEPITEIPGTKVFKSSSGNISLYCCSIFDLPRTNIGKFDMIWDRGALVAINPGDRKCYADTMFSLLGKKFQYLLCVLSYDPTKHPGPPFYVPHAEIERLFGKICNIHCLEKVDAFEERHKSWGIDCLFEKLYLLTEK
How it was run: (§1)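 Far-UV CD thermal unfolding at 222 nm, 18 to 80 °C in 2° steps, 10 scans over 60 s per step. Sample was 3 μM purified recombinant TPMT in 20 mM potassium phosphate pH 7.3, 75 mM NaCl, 2% glycerol, 0.5 mM TCEP, 4 mm cuvette. Run without ligand, with 30 μM SAM, or with 60 μM ANS. Tm fitted from three independent measurements.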

TPMTwt [2] = biological target: T2, TPMTwt (Homo sapiens, UniProt P51580); assay: Thermal denaturation by CD at 222 nm in the presence of ligand, TPMTwt; type: binding
T2 sequence (P51580 1-245): T1 sequence (P51580 1-245 R215H) with H215R
How it was run: as §1

TPMT*8 (R215H) [3] = biological target: T1, TPMT*8 (R215H); assay: ITC binding of SAM and ANS to TPMT*8
How it was run: (§2)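 Isothermal titration calorimetry at 25 °C (reference power 7 μcal s−1) of ~50 μM His-tag-cleaved recombinant human TPMT (residues 1–245; E. coli BL21-CodonPlus(DE3)-RIL; Ni-NTA and gel filtration). Thirteen injections per run, at least three runs per variant–ligand pair, fitted to a binding model.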

TPMT*6 (Y180F) [4] = biological target: T3, TPMT*6 (Y180F) (Homo sapiens, UniProt P51580, Y180F); assay: ITC binding of SAM and ANS to TPMT*6
T3 sequence (P51580 1-245 Y180F): T1 sequence (P51580 1-245 R215H) with Y180F, H215R
How it was run: as §2

TPMT*6 (Y180F) [5] = biological target: T3, TPMT*6 (Y180F); assay: Thermal denaturation by CD at 222 nm in the presence of ligand, TPMT*6; type: binding
How it was run: as §1

TPMTwt [6] = biological target: T2, TPMTwt; assay: ITC binding of SAM and ANS to TPMTwt; conditions: dissociation constant, 25 °C
How it was run: as §2

TPMT*6 (Y180F) [7] = biological target: T3, TPMT*6 (Y180F); assay: Thermal denaturation monitored as ANS fluorescence emission at 475 nm, TPMT*6; type: binding; conditions: ANS emission at 475 nm, ANS in 20-fold molar excess (60 μM)
How it was run: (§3)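 Scanned 18 to 80 °C in 2° steps. Excitation 360 nm, emission 400–600 nm. Tm taken from the relative change in maximum intensity at 475 nm, three independent measurements.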

TPMT*8 (R215H) [8] = biological target: T1, TPMT*8 (R215H); assay: Thermal denaturation monitored as ANS fluorescence emission at 475 nm, TPMT*8; type: binding; conditions: ANS emission at 475 nm, ANS in 20-fold molar excess (60 μM)
How it was run: as §3

TPMTwt [9] = biological target: T2, TPMTwt; assay: Thermal denaturation monitored as ANS fluorescence emission at 475 nm, TPMTwt; type: binding; conditions: ANS emission at 475 nm, ANS in 20-fold molar excess (60 μM)
How it was run: as §3

TPMT = biological target: T4, TPMT (Homo sapiens, UniProt P51580); assay: ANS and SAM binding to TPMT, all investigated variants; conditions: dissociation constant, ANS, ITC (fluorescence and ITC)
T4 sequence (P51580 1-245): T1 sequence (P51580 1-245 R215H) with H215R
How it was run: as §2

[10] = TPMT enzyme activity on purified recombinant protein, 6-MP as substrate; type: biochemical, human; conditions: 6-MP as thiopurine substrate
How it was run: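 Activity of purified recombinant TPMT measured as rate of 6-methyl-mercaptopurine formation from 6-MP, with 14C-labelled S-adenosyl-L-methionine as methyl donor, following an earlier published protocol.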

[11] = Thermal denaturation of the TPMT variants by CD at 222 nm, no ligand; type: physicochemical, human; conditions: 3 μM protein, pH 7.3
How it was run: as §1

[12] = cited from earlier work
[13] = SAM in 10-fold molar excess (30 μM), 3 μM protein
[14] = CD at 222 nm, ANS in 20-fold molar excess (60 μM), 3 μM protein

thermal melting temperature, circular dichroism, +SAM (TPMT*8 (R215H) [1]; [13]): 47.3 ± 0.3 °C | thermal melting temperature, circular dichroism, +SAM (TPMTwt [2]; [13]): 46.8 ± 0.5 °C | Kd (TPMT*8 (R215H) [3]): 1500 ± 100 nM | Kd (TPMT*6 (Y180F) [4]): 1800 ± 500 nM | thermal melting temperature, circular dichroism, +SAM (TPMT*6 (Y180F) [5]; [13]): 40.5 ± 0.5 °C | Kd (TPMTwt [6]; SAM): 2200 ± 700 nM
Molecule: C[S+](CC[C@H](N)C(=O)[O-])C[C@H]1O[C@@H](n2cnc3c(N)ncnc32)[C@H](O)[C@@H]1O (stereo partly shown) [SAM, S-adenosylmethionine]

thermal melting temperature, fluorescence, +ANS (TPMT*6 (Y180F) [7]): 49.6 °C and 49.6 ± 0.4 °C | thermal melting temperature, +ANS (TPMT*8 (R215H) [1]; [14]): 51.5 °C and 51.5 ± 0.4 °C | increase of Tm on addition of ANS (TPMT*8 (R215H) [1]; CD at 222 nm, versus no ligand): 5.0 °C | thermal melting temperature, +ANS (TPMTwt [2]; [14]): 53.8 °C and 53.8 ± 0.5 °C | increase of Tm on addition of ANS (TPMTwt [2]; CD at 222 nm, versus no ligand): 7.4 °C | thermal melting temperature, fluorescence, +ANS (TPMT*8 (R215H) [8]): 54.1 °C and 54.1 ± 0.3 °C | Kd (TPMT*8 (R215H) [3]): 202 ± 11 nM | Kd (TPMT*6 (Y180F) [4]): 187 ± 32 nM | thermal melting temperature, +ANS (TPMT*6 (Y180F) [5]; [14]): 48.6 °C and 48.6 ± 0.7 °C | increase of Tm on addition of ANS (TPMT*6 (Y180F) [5]; CD at 222 nm, versus no ligand): 7.2 °C | thermal melting temperature, fluorescence, +ANS (TPMTwt [9]): 54.1 °C and 54.1 ± 0.5 °C | Kd (TPMT): ~200 nM and 200 nM | Kd (TPMTwt [6]; ANS): 219 ± 58 nM
Molecule: O=S(=O)(O)c1cccc2cccc(Nc3ccccc3)c12 [ANS, 8-anilinonaphthalene-1-sulfonic acid]

B1: TPMT*6: naturally occurring TPMT variant, Y180F, purified recombinant protein (protein, UniProt P51580 1-245, looked up, variant Y180F)
Thiopurine S-methyltransferase: T1 sequence (P51580 1-245 R215H) with Y180F, H215R
in vitro enzyme functionality [10]: fully functional; also recorded: normal functionality | thermal melting temperature, circular dichroism, no ligand [11]: 41.4 ± 1.1 °C

B2: TPMTwt: recombinant wild-type human thiopurine S-methyltransferase (residues 1–245) (protein, UniProt P51580 1-245, looked up)
Thiopurine S-methyltransferase: T1 sequence (P51580 1-245 R215H) with H215R
thermal melting temperature, circular dichroism, no ligand [11]: 46.4 ± 0.6 °C

B3: TPMT*8: naturally occurring TPMT variant, R215H, purified recombinant protein (protein, UniProt P51580 1-245, looked up, variant R215H)
Thiopurine S-methyltransferase: T1 sequence (P51580 1-245 R215H)
reported in vivo enzyme activity class [12]: intermediate | in vitro enzyme functionality [10]: fully functional; also recorded: normal functionality | thermal melting temperature, circular dichroism, no ligand [11]: 46.5 ± 0.4 °C
